How the values were obtained:
[1] = molecular target: PI3-kinase p110-alpha/p85-alpha (Homo sapiens) (UniProt P27986+P42336); experiment: Inhibition of wild type PI3K p110alpha/p85alpha niSH2 (unknown origin) expressed in baculovirus infected sf9 cells assessed as reduction in PIP3 formation at 100 uM using PIP2 as substrate after 45 mins by fluorescence polarization assay relative to control
In short: (§1)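 Wild-type PI3Kα, either full-length or the p110α/niSH2 construct used for crystallography. Protein was co-expressed in Sf9 cells from p110α and p85α (or niSH2) viruses at MOI ratio 3:2, with J-32 in the medium, and harvested at 48 h. Fragments were added from 10% (v/v) DMSO dilutions and screened at 100 μM. Reactions held 10 μM PIP2 and 25 μM ATP, 45 min at room temperature. PIP3 formation was read by fluorescence polarization.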

[2] = molecular target: T1, Phosphatidylinositol 4,5-bisphosphate 3-kinase catalytic subunit alpha isoform (Homo sapiens, UniProt P42336); experiment: Inhibition of full length PI3Kalpha (unknown origin) assessed as reduction in PIP3 formation at 100 uM using PIP2 as substrate after 45 mins by fluorescence polarization assay relative to control; in short: as §1
T1 sequence (P42336 whole entry, canonical isoform): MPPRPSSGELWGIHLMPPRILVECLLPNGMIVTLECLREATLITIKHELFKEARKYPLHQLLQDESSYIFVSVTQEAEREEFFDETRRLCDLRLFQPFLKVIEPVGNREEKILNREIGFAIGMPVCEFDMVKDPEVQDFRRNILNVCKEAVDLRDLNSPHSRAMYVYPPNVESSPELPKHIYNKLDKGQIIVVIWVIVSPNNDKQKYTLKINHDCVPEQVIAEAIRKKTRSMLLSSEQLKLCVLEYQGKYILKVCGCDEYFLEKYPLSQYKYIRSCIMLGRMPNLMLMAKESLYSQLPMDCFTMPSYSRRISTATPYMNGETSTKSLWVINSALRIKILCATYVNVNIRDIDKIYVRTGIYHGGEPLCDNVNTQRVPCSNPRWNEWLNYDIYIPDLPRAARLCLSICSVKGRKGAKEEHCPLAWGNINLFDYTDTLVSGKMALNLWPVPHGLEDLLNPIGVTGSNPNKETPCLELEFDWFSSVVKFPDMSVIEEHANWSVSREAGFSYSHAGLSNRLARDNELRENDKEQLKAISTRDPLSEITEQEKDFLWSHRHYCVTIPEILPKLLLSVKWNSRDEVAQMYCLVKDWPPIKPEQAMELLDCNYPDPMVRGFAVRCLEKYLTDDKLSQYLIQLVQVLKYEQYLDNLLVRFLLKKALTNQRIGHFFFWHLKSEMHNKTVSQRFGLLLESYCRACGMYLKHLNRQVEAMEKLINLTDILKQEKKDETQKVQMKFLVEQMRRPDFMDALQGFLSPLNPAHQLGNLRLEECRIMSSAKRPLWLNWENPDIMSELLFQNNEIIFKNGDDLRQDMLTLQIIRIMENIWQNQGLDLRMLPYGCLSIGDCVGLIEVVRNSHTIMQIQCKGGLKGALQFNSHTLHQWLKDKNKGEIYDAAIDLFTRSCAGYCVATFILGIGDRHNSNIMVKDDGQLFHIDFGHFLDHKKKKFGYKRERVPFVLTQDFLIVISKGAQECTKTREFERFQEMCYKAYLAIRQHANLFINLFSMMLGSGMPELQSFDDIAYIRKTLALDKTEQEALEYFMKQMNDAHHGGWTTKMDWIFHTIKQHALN

[3] = molecular target: T1, Phosphatidylinositol 4,5-bisphosphate 3-kinase catalytic subunit alpha isoform; experiment: Inhibition of full length PI3Kalpha (unknown origin) assessed as reduction in PIP3 formation using PIP2 as substrate after 45 mins by fluorescence polarization assay
In short: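 Wild-type full-length p110α/p85α PI3Kα, baculovirus-expressed in Sf9 cells, purified. Fluorescence polarization kit detecting PIP3 formation. Reaction with 10 μM PIP2 and 25 μM ATP, 45 min at room temperature. Fragments diluted in 10% (v/v) DMSO. Single-point screen at 100 μM; IC50 from dose-response curves over increasing fragment concentrations.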

Row | SMILES | inhibition [1] [%] | inhibition [2] [%] | IC50 [3] [µM]
1 | N#Cc1cccc(N)c1 | < 25 | < 25 | 
2 | NS(=O)(=O)c1ccccc1Cl | < 25 | < 25 | 
3 | COc1ccccc1C(=O)O | < 25 | < 25 | 
4 | O=C(O)CCc1ccc(O)cc1 | < 25 | < 25 | 
5 | Cc1ccnc(N)c1[N+](=O)[O-] | < 25 | < 25 | 
6 | O=C(O)c1ccccc1O | < 25 | < 25 | 
7 | O=c1[nH]c(=O)c2nccnc2[nH]1 | < 25 | < 25 | 
8 | Cc1c(N)cccc1N |  | 92 | 20
9 | Nc1ccc2[nH]c(C(F)(F)F)nc2c1 | < 25 | < 25 | 
10 | Cc1cc(C)nc(N)c1 | < 25 | < 25 | 
11 | Cc1cc2ccccc2[nH]1 | < 25 | < 25 | 
12 | Oc1ccccc1O [CATECHOL] |  | 87 | 33
13 | Nc1ccc2c(c1)CN=N2 | < 25 | < 25 | 
14 | Oc1cccnc1 | < 25 | < 25 | 
15 | Nc1ccccc1CO | < 25 | < 25 | 
16 | Nc1nc2ccccc2[nH]1 | < 25 | < 25 | 
17 | O=c1[nH]cc(F)c(=O)[nH]1 | < 25 | < 25 | 
18 | CC(C)(C)OC(=O)N1CCC(N)CC1 | < 25 | < 25 | 
19 | Cc1cccc(N)n1 | < 25 | < 25 | 
20 | CC1C(=O)CCCC1=O | < 25 | < 25 | 
21 | OC1CCC(O)CC1 (configuration not stated) | < 25 | < 25 | 

Reference: ChEMBL document CHEMBL3877328, “Identification of allosteric binding sites for PI3Kα oncogenic mutant specific inhibitor design” (Bioorg Med Chem, 2017)
